The list is not random: actives were taken first. Their share in the collection is about 4.5%.
HCV NS3 hel inh = inhibitors of Hepatitis C virus NS3 helicase | NS3 helicase DNA unwinding, Cy5 molecular beacon fluorescence | inhibition, % at 10.9 µM | hit rate 0.56% among 290,000;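 active = inhibition above the mean of all tested compounds plus 3 SD, set per campaign, cut at about 35% in these data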;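 note: 0% = DMSO wells and 100% = thioflavine S control wells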
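Material: hepatitis C virus NS3 helicase domain fragment enzyme; measured by: Cy5 fluorescence, 0 and 60 min reads; control set: DMSO and thioflavine S; incubation: 60 min unwinding reaction at 25 °C after ATP addition; read-out basis: % inhibition from 60/0 min fluorescence ratio, DMSO 0%, thioflavine S 100%; repeats: singlicate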
p97 inhibitor = blocks human p97 ATPase activity. P55072. recombinant p97 ATPase, Kinase-Glo ATP luminescence, 3 h. inhibition, % at 8 µM. hit rate 0.42% among 220,000. AID 1481; in the data active = inhibition above about 15%;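 note: 0% = DMSO vehicle and 100% = wells lacking enzyme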
Target sequence (P55072 whole entry, looked up): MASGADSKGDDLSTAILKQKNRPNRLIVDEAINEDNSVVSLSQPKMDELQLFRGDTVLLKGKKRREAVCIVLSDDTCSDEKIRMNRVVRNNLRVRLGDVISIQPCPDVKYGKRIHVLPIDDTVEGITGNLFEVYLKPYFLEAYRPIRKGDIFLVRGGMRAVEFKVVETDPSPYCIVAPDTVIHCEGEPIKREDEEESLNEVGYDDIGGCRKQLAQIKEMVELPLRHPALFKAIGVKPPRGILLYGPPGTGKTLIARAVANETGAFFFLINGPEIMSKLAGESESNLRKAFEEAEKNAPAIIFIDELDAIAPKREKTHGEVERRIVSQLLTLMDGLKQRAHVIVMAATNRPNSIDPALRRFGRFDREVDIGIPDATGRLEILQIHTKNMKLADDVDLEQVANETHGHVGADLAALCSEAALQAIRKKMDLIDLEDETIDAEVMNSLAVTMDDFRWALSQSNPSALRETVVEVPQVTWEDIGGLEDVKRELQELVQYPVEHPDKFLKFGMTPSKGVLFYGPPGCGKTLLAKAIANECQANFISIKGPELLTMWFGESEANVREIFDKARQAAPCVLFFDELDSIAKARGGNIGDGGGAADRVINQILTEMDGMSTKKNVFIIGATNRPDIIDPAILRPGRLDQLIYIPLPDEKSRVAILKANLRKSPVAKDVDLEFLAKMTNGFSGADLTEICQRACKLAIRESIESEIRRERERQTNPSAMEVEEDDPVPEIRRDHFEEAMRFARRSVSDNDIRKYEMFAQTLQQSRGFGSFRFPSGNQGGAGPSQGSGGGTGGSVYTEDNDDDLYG
UPR XBP1 act = activators of adaptive arm of unfolded protein response (XBP1); CHO-XBP1 luciferase reporter, IRE1-XBP1 UPR activation, luminescence; percent of tunicamycin response, DMSO as zero; activation, % at 20 µM; hit rate 0.33% among 330,000; AID 463104;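 active = versus positive control, 20 µM dose yields 30% or more activation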;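 note: 100% = tunicamycin at 10 µg/mL and 0% = DMSO only wells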
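Assay system: IRE1-XBP1 luciferase reporter CHO line. Input: 1000 cells/well. Buffer or medium: F12 with 10% serum. Doses: 20 µM, 1% DMSO. Times: overnight seeding at 37 °C, 6 h compound treatment at 37 °C. Technique: Steady-Glo luciferase glow luminescence, 10 min after reagent addition.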
M18AAP inhibitor = blocks P. falciparum M18 aspartyl aminopeptidase; inhibition, % at 7.35 µM; hit rate 1.2% among 290,000; recombinant PfM18AAP, H-Glu-NHMec fluorogenic cleavage;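 active = inhibition above the campaign mean inhibition over all tested compounds plus 3 SD, cut at about 28% in these data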;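 note: 0% = plate median of test compound wells and 100% = 2 mM ZnCl2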
UPR CHOP act = activators of apoptotic arm of unfolded protein response (CHOP). activation, % at 10 µM. CHO-CHOP luciferase reporter, UPR activation, luminescence; percent of tunicamycin response over DMSO baseline. hit rate 0.34% among 330,000;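 active = at 10 µM dose, activation of 40% or more, normalized to positive control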;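 note: 100% = tunicamycin at 10 µg/mL and 0% = DMSO alone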
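Test system: CHO CHOP reporter cells. Input: 500 CHO-CHOP cells per well. Medium: F12 with 10% FBS. Technique: luciferase luminescence. Measure: percent activation relative to tunicamycin control. Dosing: 10 µM compound, 0.5% DMSO. Timing: 16-18 h cell attachment, then 6 h compound exposure, 37 °C.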
CHOP inh = CHOP inhibition in unfolded protein response; CHO-K1 CHOP-promoter luciferase, tunicamycin-induced, 15-18 h; inhibition, % at 10 µM; hit rate 3.8% among 220,000;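 active = compounds that reduced the stress-induced luciferase reporter signal by more than about 70% of percent inhibition, limit read from the data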;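 note: 0% = tunicamycin plus vehicle and 100% = wells without tunicamycin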
NS3 hel confirm = confirmation of Hepatitis C virus NS3 helicase inhibitors. shares compounds with HCV NS3 hel inh. inhibition, % at 10.9 µM. NS3 helicase DNA unwinding, Cy5 molecular beacon fluorescence. hit rate 31% among 1,600;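 active = inhibition above the mean of all tested compounds plus 3 SD, cutoff set per campaign, cut at about 36% in these data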
FID counter trip = intercalator displacement, NS3 helicase counter-screen; inhibition, % at 7.9 µM; shares compounds with HCV NS3 hel inh; hit rate 4% among 1,600; DNA fluorescent intercalator displacement, fluorescence; AID 1945; in the data active = inhibition above about 37%;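 note: 0% = vehicle and 100% = reference compound; higher means more displacement of ethidium bromide from the DNA hairpin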
* marks the source's active call; other numbers are inactive results; x = not tested or not shown.

SMILES | HCV NS3 hel inh | p97 inhibitor | UPR XBP1 act | M18AAP inhibitor | UPR CHOP act | CHOP inh | NS3 hel confirm | FID counter trip
O=C(NCc1ccco1)C(=O)NCC1OCCN1S(=O)(=O)c1cc(F)ccc1F (configuration not stated) | 49* | 4 | -1 | 1 | -2 | 13 | -7 | 11
C=CCC1(C#N)C(SC)=NC2=C(C(=O)CC(C)(C)C2)C1c1ccc(Br)cc1 (configuration not stated) | -8 | -3 | 0 | -6 | 1 | 16 | x | x
O=C(COc1ccc(Cl)cc1)NNC(=O)c1ccc2c(=O)n3c(nc2c1)CCC3 | x | x | -1 | x | 0 | x | x | x
Cc1cc(C(=O)CSc2nc3ccccc3c(=O)n2C)c(C)n1Cc1ccc2c(c1)OCO2 | 40* | -5 | 1 | -13 | 4 | 79* | 2 | -18
N#CC1=C(N)SC(N)=C(C#N)C1CCC1CCCCC1 | 53* | -8 | -4 | 32* | 0 | 24 | 5 | 24
CC(C)c1cc(=O)n2[nH]c(SCc3ccc(Cl)cc3)nc2n1 | 45* | x | -2 | 7 | 1 | x | -6 | -24
Cc1cccc(OCc2nnc(SCC(=O)c3c(N)n(C4CC4)c(=O)[nH]c3=O)o2)c1 | x | x | -1 | x | 1 | x | x | x
Cc1ccc(S(=O)(=O)/N=C2\C=C(Nc3cccc(C(=O)O)c3)C(=O)c3ccccc32)c(C)c1 | -2 | x | -10 | 16 | 9 | x | x | x
NNC(=S)Nc1cccc(-c2n[nH]c(=S)o2)c1 | 37* | 7 | -4 | 10 | 1 | 5 | 2 | -9
O=C(COC(=O)c1ncc(Cl)c(Cl)c1Cl)NC1CCCCCC1 | x | x | 2 | x | 0 | x | x | x
N#C/C(=C/c1ccc(-c2cc(C(=O)O)cc(C(=O)O)c2)o1)c1nc2ccccc2s1 | 36* | 1 | 8 | 13 | -2 | 3 | 82* | -15
COc1ccc(Cl)cc1NC(=O)CSc1nnc(-c2ccco2)o1 | 4 | x | -3 | 0 | 2 | x | x | x
O=C(O)/C(=C\c1cccc([N+](=O)[O-])c1)c1ccc(S(=O)(=O)N2CCCCC2)s1 | 44* | -1 | 0 | 5 | 0 | 0 | 54* | -14
CCOc1ccc(S(=O)(=O)N/N=C(\C)C2CCCCC2)cc1 | 43* | -1 | 2 | -10 | -1 | 35 | -2 | 9
CC(C)C/C(O)=C/c1nc2cc(Cl)ccc2oc1=O | 38* | 5 | 2 | 16 | 4 | 1 | -1 | 12
CN1CCCN(C(=O)c2cccc3ccccc23)CC1 | 3 | x | -6 | 1 | 1 | x | x | x
Cc1ccc(NC(=O)c2cc(NC(=O)c3ccccc3C(=O)O)ccc2N2CCCCC2)cc1 | 46* | -1 | -2 | 0 | 2 | 10 | 75* | -6
CN(C)c1ccc(S(=O)(=O)N2CCCCC2)cc1NC(=O)C1=NN(c2ccccc2)C(=O)CC1 | -8 | x | -1 | 2 | -2 | x | x | x
Cc1ccc(N2CC(C(=O)Nc3ccc(N4CCOCC4)cc3)CC2=O)cc1C (configuration not stated) | 39* | x | -3 | -6 | 1 | x | -6 | -30
COc1cc(NC(=O)c2ccno2)cc(C(=O)Nc2cccc(C(F)(F)F)c2)c1 | x | x | 0 | x | -1 | 10 | x | x
O=C(NNC1CC(=O)N(c2ccccc2)C1=O)c1ccc(COc2ccccc2Cl)o1 (configuration not stated) | 60* | -8 | -2 | 12 | -1 | 5 | -12 | -27
CN(C)c1ccc(N=Nc2ccc(C(=O)O)cc2)cc1 | 63* | x | -9 | 26 | -9 | x | -20 | -3
Cc1ccc(NC(=O)c2c(C(=O)Nc3ccccc3)sc3nc(C)cc(=O)n23)cc1 | -4 | 0 | 3 | -2 | 0 | 39 | x | x
COc1ccc(C)cc1NC(=O)C1CCCN1S(=O)(=O)c1ccccc1F (configuration not stated) | x | x | 2 | x | 0 | x | x | x
CC(=O)Nc1ccc(NC(=O)Oc2ccccc2)cc1 | -11 | 3 | 0 | -1 | 2 | -19 | x | x
CC1C(=O)C(C)(C)C(=O)OC1c1ccc([N+](=O)[O-])cc1 (configuration not stated) | 6 | x | -1 | 2 | 4 | x | x | x
